Measurements as given in ChEMBL document CHEMBL5055640, “Discovery of Novel Acetamide-Based Heme Oxygenase-1 Inhibitors with Potent In Vitro Antiproliferative Activity” (J Med Chem, 2021).
The source made the active and inactive calls. The rule behind the calls is not given here.

Tests used:
Heme oxygenase 1 = molecular target: T1, Heme oxygenase 1 (Rattus norvegicus, UniProt P06762); assay: Inhibition of Sprague-Dawley rat spleen microsome HO-1 assessed as bilirubin formation incubated for 60 mins by double-beam spectrophotometry; format: microsomes
T1 sequence (P06762 whole entry): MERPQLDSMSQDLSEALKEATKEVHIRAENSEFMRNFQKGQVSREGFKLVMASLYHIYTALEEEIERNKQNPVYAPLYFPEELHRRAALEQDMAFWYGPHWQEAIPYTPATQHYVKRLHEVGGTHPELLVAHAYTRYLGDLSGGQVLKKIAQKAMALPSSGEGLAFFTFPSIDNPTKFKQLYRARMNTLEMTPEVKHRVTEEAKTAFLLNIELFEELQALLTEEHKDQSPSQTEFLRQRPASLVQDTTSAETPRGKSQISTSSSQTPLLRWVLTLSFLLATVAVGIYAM

A549 [1] = assay: Antiproliferative activity against human A549 cells assessed as reduction in cell viability at 10 uM incubated for 48 hrs by MTT assay; format: functional, cell-based
Procedure, shortened: (§1)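 Cells grown in DMEM with 10% heat-inactivated FBS and penicillin/streptomycin at 37 °C, 5% CO2, seeded at 7 × 10^3 cells/well. After 24 h, treated 48 h at 1, 10 or 50 μM. MTT 0.5 mg/mL added for 4 h at 37 °C, formazan dissolved in DMSO, A570 read. Eight replicate wells per group, at least three independent experiments, % of control, mean ± SEM.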

DU-145 [2] = assay: Antiproliferative activity against human DU145 cells assessed as reduction in cell viability at 1 uM incubated for 48 hrs by MTT assay; format: functional, cell-based; procedure, shortened: as §1
A549 [3] = assay: Antiproliferative activity against human A549 cells assessed as reduction in cell viability at 1 uM incubated for 48 hrs by MTT assay; format: functional, cell-based; procedure, shortened: as §1
U-87 MG [4] = assay: Antiproliferative activity against human U-87MG cells assessed as reduction in cell viability at 1 uM incubated for 48 hrs by MTT assay relative to control; format: functional, U-87MG ATCC; procedure, shortened: as §1
A 172 [5] = assay: Antiproliferative activity against human A172 cells assessed as reduction in cell viability at 10 uM incubated for 48 hrs by MTT assay; format: functional, cell-based; procedure, shortened: as §1
DU-145 [6] = assay: Antiproliferative activity against human DU145 cells assessed as reduction in cell viability at 10 uM incubated for 48 hrs by MTT assay; format: functional, cell-based; procedure, shortened: as §1
DU-145 [7] = assay: Antiproliferative activity against human DU145 cells assessed as reduction in cell viability at 50 uM incubated for 48 hrs by MTT assay; format: functional, cell-based; procedure, shortened: as §1
U-87 MG [8] = assay: Antiproliferative activity against human U-87MG cells assessed as reduction in cell viability at 50 uM incubated for 48 hrs by MTT assay relative to control; format: functional; details: for inhibition: U-87MG ATCC; procedure, shortened: as §1
U-87 MG [9] = assay: Antiproliferative activity against human U-87MG cells assessed as reduction in cell viability at 10 uM incubated for 48 hrs by MTT assay relative to control; format: functional, U-87MG ATCC; procedure, shortened: as §1
A 172 [10] = assay: Antiproliferative activity against human A172 cells assessed as reduction in cell viability at 50 uM incubated for 48 hrs by MTT assay; format: functional, cell-based; procedure, shortened: as §1
A549 [11] = assay: Antiproliferative activity against human A549 cells assessed as reduction in cell viability at 50 uM incubated for 48 hrs by MTT assay; format: functional, cell-based; procedure, shortened: as §1
DU-145 [12] = assay: Reduction in HO-1 expression in human DU-145 cells at 10 uM incubated for 48 hrs by Western blot analysis; format: functional, cell-based
Procedure, shortened: (§2)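 Cells treated 48 h at 10 μM. Lysed in Tris/EDTA/EGTA/sucrose buffer with protease and phosphatase inhibitors, sonicated, spun. 30 μg protein resolved on 4–15% Bis-Tris gel, transferred to PVDF, probed for HO-1. Band density normalized to actin and given as fold change; three independent experiments, mean ± SEM.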

Heme oxygenase 2 = molecular target: T2, Heme oxygenase 2 (Rattus norvegicus, UniProt P23711); assay: Inhibition of Sprague-Dawley rat brain microsome HO-2 assessed as bilirubin formation incubated for 60 mins by double-beam spectrophotometry; format: microsomes
T2 sequence (P23711 whole entry): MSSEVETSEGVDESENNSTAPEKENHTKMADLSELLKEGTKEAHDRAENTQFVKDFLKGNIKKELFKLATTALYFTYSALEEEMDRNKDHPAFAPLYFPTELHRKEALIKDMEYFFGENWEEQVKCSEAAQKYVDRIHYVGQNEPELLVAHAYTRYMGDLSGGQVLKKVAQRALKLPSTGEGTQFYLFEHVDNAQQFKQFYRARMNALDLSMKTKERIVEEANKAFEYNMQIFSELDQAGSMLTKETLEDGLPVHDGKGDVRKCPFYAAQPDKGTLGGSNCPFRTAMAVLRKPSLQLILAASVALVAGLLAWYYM

Rattus norvegicus = organism: Rattus norvegicus; assay: Selectivity index, ratio of IC50 for inhibition of Sprague-Dawley rat brain microsome HO-2 to IC50 for inhibition of Sprague-Dawley rat spleen microsome HO-1
U-87MG ATCC [13] = assay: Reduction in HO-1 expression in human U-87MG cells at 10 uM incubated for 48 hrs by Western blot analysis; format: functional, cell-based; procedure, shortened: as §2
U-87MG ATCC [14] = assay: Reduction in VEGF intracellular expression in human U-87 MG cells by Western blot analysis; format: functional, cell-based
Procedure, shortened: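 U87MG cells treated 48 h with vehicle or 10 μM compound. Lysates (30 μg protein) resolved on 4–15% Bis-Tris gel and immunoblotted with goat polyclonal anti-VEGF; β-tubulin and β-actin antibodies also used.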

[15] = molecular target: T3, Heme oxygenase 1 (Homo sapiens) (UniProt P09601); assay: Inhibition of human HO-1 activity in human U-87MG cells assessed as reduction in immunoreactivity in cytoplasm at 10 uM incubated for 48 hrs […]; format: cell-based
T3 sequence (whole entry): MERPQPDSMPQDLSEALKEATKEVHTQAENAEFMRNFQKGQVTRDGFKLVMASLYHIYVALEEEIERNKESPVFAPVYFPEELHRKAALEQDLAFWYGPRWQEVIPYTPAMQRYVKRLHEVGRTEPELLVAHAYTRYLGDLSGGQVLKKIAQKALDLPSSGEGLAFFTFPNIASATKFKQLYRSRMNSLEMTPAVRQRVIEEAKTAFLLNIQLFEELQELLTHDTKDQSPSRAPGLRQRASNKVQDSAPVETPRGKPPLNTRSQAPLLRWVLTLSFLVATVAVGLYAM
Procedure, shortened: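 U87MG cells on coverslips treated 48 h at 10 μM or left untreated. Fixed in 4% paraformaldehyde, permeabilized with 0.2% Triton X-100, blocked with 0.1% BSA, probed with rabbit anti-HO-1 then Alexa Fluor 488 anti-rabbit. Nuclei counterstained with DAPI; random fields imaged by fluorescence microscopy.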

A 172 [16] = assay: Antiproliferative activity against human A172 cells assessed as reduction in cell viability at 1 uM incubated for 48 hrs by MTT assay; format: functional, cell-based; procedure, shortened: as §1
H5V = assay: Antiangiogenesis activity in mouse H5V cells assessed as decrease in tube like structure formation using culture medium derived from human U-87 MG cells treated at 10 uM for 48 hrs; format: functional, cell-based
Procedure, shortened: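 Conditioned medium: subconfluent U87MG cells held 48 h at 37 °C in 1% FBS medium with 10 μM compound or vehicle, then spun and frozen. Overnight-starved H5V endothelial cells seeded on reduced-growth-factor basement membrane matrix and cultured 48 h at 37 °C in the conditioned medium. Tubes counted in three random fields and expressed as % of control.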

[17] = molecular target: T3, Heme oxygenase 1 (Homo sapiens); assay: Inhibition of human HO-1 activity in human U-87MG cells assessed as bilirubin formation at 10 uM
U-87MG ATCC [18] = assay: Reduction in VEGF release in human U-87 MG cells by ELISA; format: functional, cell-based
Procedure, shortened: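 Confluent U87MG cells in 1% FBS medium treated 48 h with 10 μM compound or vehicle. VEGF-A in the conditioned medium measured by sandwich ELISA: capture antibody, biotinylated anti-human VEGF, HRP-streptavidin, TMB substrate, absorbance at 450 nm.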

U-87 MG [19] = assay: Antiinvasive activity against human U-87 MG cells assessed as reduction in cell motility measured after 48 hrs by wound healing assay; format: functional, cell-based; details: U-87MG ATCC
Procedure, shortened: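 Confluent U87MG monolayers (5 × 10^4 cells/well) scratched with a pipette tip, then cultured in 1% serum medium with or without 10 μM compound. Cells advancing into the wound counted at 24 and 48 h in three random high-power fields per well, duplicate wells, and expressed as % of control. Mean ± SEM.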

Row | Compound | inhibition (A549 [1]) | inhibition (A549 [3]) | inhibition at 1 µM (U-87 MG [4]) [%] | inhibition (A 172 [5]) | inhibition at 10 µM (U-87 MG [9]) [%] | inhibition (A 172 [10]) | inhibition (A 172 [16]) | other results
1 | CN(C(=O)Cn1ccnc1)c1ccccc1 |  |  |  |  |  |  |  | IC50 (Heme oxygenase 1): 2500 µM
2 | CN(C(=O)Cn1ccnc1)C(c1ccccc1)c1ccc(OCc2ccc(Br)cc2)cc1 (configuration not stated) | inactive | inactive | 20 | Active | 20 | Active |  | inhibition (DU-145 [2]): Active; inhibition (DU-145 [6]): Active; inhibition (DU-145 [7]): Active; inhibition (U-87 MG [8]): Active; inhibition (A549 [11]): Active
3 | CN(C(=O)Cn1ccnc1)C(c1ccccc1)c1ccc(I)cc1 (configuration not stated) | inactive | inactive | > 30 | Active | > 30 | Active |  | Activity (DU-145 [12]): Active; inhibition (DU-145 [7]): Active; inhibition (U-87 MG [8]): Active; inhibition (A549 [11]): Active
4 | FC(F)(F)c1ccc(SC[C@@H]2CO[C@](CCc3ccc(Cl)cc3)(Cn3ccnc3)O2)nc1 |  |  |  |  |  |  |  | IC50 (Heme oxygenase 1): 2.1 µM; IC50 (Heme oxygenase 2): 16 µM
5 | O=C(Cn1ccnc1)NC(c1ccccc1)c1ccccc1 |  |  |  |  |  |  |  | Selectivity Index (Rattus norvegicus): 0.5
6 | CN(C(=O)Cn1ccnc1)C(c1ccccc1)c1ccc(Cl)cc1 (configuration not stated) | inactive | inactive | > 60 | Active | > 60 | Active | Active | Activity (U-87MG ATCC [13]): Active; Activity (U-87MG ATCC [14]): Active; inhibition [15]: Active; inhibition at 50 µM (U-87 MG [8]): > 60%; Activity (H5V): Active; inhibition [17]: Active; Activity (U-87MG ATCC [18]): Active; Activity (U-87 MG [19]): Active
7 | CN(C(=O)Cn1ccnc1)C(c1ccccc1)C1CCCC1 (configuration not stated) |  |  |  | Active |  | Active | Active | 
8 | CN(C(=O)Cn1ccnc1)C(c1ccccc1)c1cccc(Br)c1 (configuration not stated) | inactive | inactive | > 30 | inactive | > 30 | inactive | inactive | inhibition at 50 µM (U-87 MG [8]): > 30%
9 | CN(C(=O)Cn1ccnc1)C(c1ccccc1)c1ccccc1 | inactive | inactive |  | Active |  | Active | Active | Activity (DU-145 [12]): Active
10 | CN(C(=O)Cn1ccnc1)C(c1ccccc1)c1ccc(OCc2ccccc2)cc1 (configuration not stated) | inactive | inactive | 20 | Active | 20 | Active | Active | inhibition (DU-145 [2]): Active; inhibition (DU-145 [6]): Active; inhibition (DU-145 [7]): Active; inhibition (U-87 MG [8]): Active; inhibition (A549 [11]): Active
11 | CN(C(=O)Cn1ccnc1)C(c1ccccc1)C1CCCCC1 (configuration not stated) |  |  |  | Active |  | Active | Active | 
